ChEMBL document CHEMBL1123822, “Lysosomotropic agents. 7. Broad-spectrum antifungal activity of lysosomotropic detergents” (1987)
In brackets after ≈: the same amount, converted by molar mass.

Columns and labels:
Type in all cases: functional
Cercospora beticola = experiment: The compound was evaluated for zone inhibition against Cercospora beticola (MF4608) using disk diffusion assay; 22 Fuzzy edges
How it was run: (§1)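 Disk diffusion: 25 μL of 250 μg/mL drug in methanol on 6.2 mm paper disks, dried at room temperature, placed on seeded agar and rewet with 25 μL 10% aqueous Me₂SO. Zones were read after overnight incubation, ±1 mm. Media were unbuffered, pH ca. 4.5–5.6: potato dextrose agar for filamentous fungi, Sabouraud dextrose for yeasts, unless YNB (76 mM ammonium sulfate, sole nitrogen source) or YED is named. Zone edges were scored fuzzy, slightly hazy, hazy or very hazy.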

Candida tropicalis [1] = experiment: The compound was tested for antifungal activity against Candida tropicalis MY1012 using agar dilution assay
How it was run: (§2)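 Standardized agar dilution on Kimmig agar with 5% glycerol. Detergents solubilized in 10% Me2SO; desoxycholate-stabilized amphotericin B diluted and titrated in sterile distilled water. Twofold dilutions in sterile distilled water gave final agar concentrations of 128 to 0.06 μg/mL. Error limit ±1 dilution stage.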

Pichia kudriavzevii = experiment: The compound was tested for antifungal activity against Candida krusei MY1020 using agar dilution assay
How it was run: (§3)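 Standardized agar dilution in Kimmig agar with 5% glycerol. Lysosomotropic detergents solubilized in 10% Me₂SO. Twofold serial dilutions in sterile distilled water gave final agar concentrations of 128 to 0.06 μg/mL. Stated error ±1 dilution stage.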

Phoma = experiment: The compound was evaluated for zone inhibition against Phoma sp (MF4332) using disk diffusion assay; 23 Fuzzy edges
How it was run: (§4)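 Filter-paper disks (6.2 mm) loaded with 25 μL of a 250 μg/mL methanol solution, dried at room temperature, laid on seeded agar and rewet with 25 μL 10% aqueous Me₂SO. Media were unbuffered, pH ca. 4.5–5.6: potato dextrose agar for filamentous fungi, sabouraud dextrose agar for yeasts, unless noted. Inhibition zone diameter read after overnight incubation, ±1 mm. Zone edges scored fuzzy, slightly hazy, hazy or very hazy.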

Candida tropicalis [2] = experiment: The compound was evaluated for zone inhibition against Candida tropicalis MY1012 using disk diffusion assay; 25 Fuzzy edges; how it was run: as §1
Cryptococcus neoformans [3] = experiment: The compound was tested for antifungal activity against Cryptococcus neoformans MY1146 using agar dilution assay; how it was run: as §2
Candida parapsilosis [4] = experiment: The compound was tested for antifungal activity against Candida parapsilosis MY1009 using agar dilution assay; conditions: Lodderomyces parapsilosis; how it was run: as §3
Saccharomyces cerevisiae [5] = experiment: The compound was evaluated for mean zone diameter (inhibition) against yeast at the concentration of 250 ug/mL
How it was run: (§5)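 Filter-paper disk diffusion (6.2 mm disks) with drug in methanol at the stated level, 25 μL per disk. Disks were air-dried at room temperature, laid on seeded agar, rewet with 25 μL 10% aqueous Me₂SO and incubated overnight. Media were unbuffered, pH ca. 4.5–5.6. The panel was 21 yeasts and 21 filamentous fungi. Zones of 0 mm were excluded from means.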

Diutina rugosa = experiment: The compound was tested for antifungal activity against Candida rugosa MY1022 using agar dilution assay; how it was run: as §3
Kluyveromyces marxianus [6] = experiment: The compound was tested for antifungal activity against Candida pseudotropicalis MY1040 using agar dilution assay; how it was run: as §3
Saccharomyces cerevisiae [7] = experiment: The compound was tested for antifungal activity against Saccharomyces cerevisiae MY1027 using agar dilution assay; how it was run: as §2
Fusarium oxysporum = experiment: The compound was evaluated for zone inhibition against Fusarium oxysporum (MF4014) using disk diffusion assay; how it was run: as §4
Papiliotrema laurentii [8] = experiment: The compound was evaluated for zone inhibition against Cryptococcus laurentii MY1074 using disk diffusion assay; 16 slightly hazy; how it was run: as §4
Candida albicans [9] = experiment: The compound was tested for antifungal activity against Candida albicans My1029 using agar dilution assay; how it was run: as §3
Ustilago maydis = experiment: The compound was evaluated for zone inhibition against Ustilago zeae (MF1996) using disk diffusion assay; 28 Fuzzy edges; how it was run: as §4
Candida tropicalis [10] = experiment: The compound was tested for antifungal activity against Candida tropicalis MY1011 using agar dilution assay; how it was run: as §2
Candida albicans [11] = experiment: The compound was tested for antifungal activity against Candida albicans MY0992 using agar dilution assay; how it was run: as §3
Penicillium [12] = experiment: The compound was evaluated for zone inhibition against Penicillium sp (MF5016) using disk diffusion assay; 25 Fuzzy edges; how it was run: as §4
Papiliotrema laurentii [13] = experiment: The compound was evaluated for zone inhibition against Cryptococcus laurentii MY1077 using disk diffusion assay; 22 Fuzzy edges; how it was run: as §4
Candida albicans [14] = experiment: The compound was tested for antifungal activity against Candida albicans MY1013 using agar dilution assay; how it was run: as §3
Saccharomyces cerevisiae [15] = experiment: The compound was evaluated for zone inhibition against Saccharomyces cerevisiae MY410 using disk diffusion assay; 9 Fuzzy edges; how it was run: as §4
Trichoderma viride = experiment: The compound was evaluated for zone inhibition against Trichoderma lignorum (MF3560) using disk diffusion assay; 24 Fuzzy edges; how it was run: as §4
Trichoderma = experiment: The compound was evaluated for zone inhibition against Trichoderma sp (MF4064) using disk diffusion assay; how it was run: as §4
Cryptococcus neoformans [16] = experiment: The compound was tested for antifungal activity against Cryptococcus neoformans MY1051 using agar dilution assay; how it was run: as §2
Nakaseomyces glabratus [17] = experiment: The compound was tested for antifungal activity against Torulopsis glabrata MY1059 using agar dilution assay; how it was run: as §2
Saccharomyces cerevisiae [18] = experiment: The compound was evaluated for zone inhibition against Saccharomyces cerevisiae YED MY34 using disk diffusion assay; how it was run: as §4
Penicillium [19] = experiment: The compound was evaluated for zone inhibition against Penicillium sp (MF5020) using disk diffusion assay; 21 Fuzzy edges; how it was run: as §4
[20] = system: Meyerozyma guilliermondii; experiment: The compound was tested for antifungal activity against Candida guilliermondii MY1019 using agar dilution assay; how it was run: as §3
Candida albicans [21] = experiment: The compound was tested for antifungal activity against Candida albicans MY1058 using agar dilution assay; how it was run: as §3
Kluyveromyces marxianus [22] = experiment: The compound was evaluated for zone inhibition against Kluyveromyces fragilis MY1113 using disk diffusion assay; 13 Fuzzy edges; how it was run: as §4
Aspergillus fumigatus = experiment: The compound was tested for antifungal activity against Aspergillus fumigatus MF4839 using agar dilution assay; how it was run: as §3
Penicillium italicum = experiment: The compound was tested for antifungal activity against Penicillium italicum MF2819 using agar dilution assay; how it was run: as §2
Nakaseomyces glabratus [23] = experiment: The compound was evaluated for zone inhibition against Torulopsis glabrata MY1062 using disk diffusion assay; how it was run: as §4
Cephalosporium = experiment: The compound was evaluated for zone inhibition against Cephalosporium sp (MF4641) using disk diffusion assay; how it was run: as §1
Saccharomyces cerevisiae [24] = experiment: The compound was evaluated for mean zone diameter (inhibition) against yeast at the concentration of 125 ug/mL; how it was run: as §5
Naganishia albida = experiment: The compound was evaluated for zone inhibition against Cryptococcus albidus MY1070 using disk diffusion assay; 23 Fuzzy edges; how it was run: as §1
Aspergillus flavus = experiment: The compound was tested for antifungal activity against Aspergillus flavus MF0383 using agar dilution assay; how it was run: as §3
Candida albicans [25] = experiment: The compound was tested for antifungal activity against Candida albicans MY1055 using agar dilution assay; how it was run: as §3
Candida albicans [26] = experiment: The compound was tested for antifungal activity against Candida stellatoidea MY1017 using agar dilution assay; how it was run: as §2
Rhizomucor miehei = experiment: The compound was evaluated for zone inhibition against Rhizomucor miehei (MF4784) using disk diffusion assay; how it was run: as §4
Saccharomyces cerevisiae [27] = experiment: The compound was evaluated for mean zone diameter (inhibition) against yeast at the concentration of 62.5 ug/mL; how it was run: as §5
Candida parapsilosis [28] = experiment: The compound was tested for antifungal activity against Candida parapsilosis MY1010 using agar dilution assay; conditions: Lodderomyces parapsilosis; how it was run: as §3
Penicillium [29] = experiment: The compound was evaluated for zone inhibition against Penicillium sp (MF5014) using disk diffusion assay; 22 Fuzzy edges; how it was run: as §4
Saccharomyces cerevisiae [30] = experiment: The compound was evaluated for mean zone diameter (inhibition) against yeast at the concentration of 500 ug/mL
How it was run: (§6)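 Disk diffusion: drug in methanol spotted on 6.2 mm paper disks (25 μL/disk), dried at room temperature, laid on seeded agar, rewet with 25 μL 10% aqueous Me₂SO; zones read after overnight incubation. Unbuffered acidic media (pH ca. 4.5–5.6). Panel of 21 yeasts and 21 filamentous fungi; zones of 0 mm excluded from means.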

Fungi = experiment: The compound was evaluated for mean zone diameter (inhibition) against yeast at the concentration of 1000 ug/mL; how it was run: as §6

Compound `CCCCCCCCCCCCn1ccnc1` has an Inhibition zone (Cercospora beticola) of 22 mm, an MIC (Candida tropicalis [1]) of 8 µg/mL (≈ 33.8 µM) and an MIC (Pichia kudriavzevii) of 32 µg/mL (≈ 135 µM). It also gave an Inhibition zone (Phoma) of 23 mm, an Inhibition zone (Candida tropicalis [2]) of 25 mm and an MIC (Cryptococcus neoformans [3]) of 4 µg/mL (≈ 16.9 µM). It also gave an MIC (Candida parapsilosis [4]) of 32 µg/mL (≈ 135 µM), an Inhibition zone (Saccharomyces cerevisiae [5]) of 16.8 mm and an MIC (Diutina rugosa) of 32 µg/mL (≈ 135 µM). It also gave an MIC (Kluyveromyces marxianus [6]) of 16 µg/mL (≈ 67.7 µM), an MIC (Saccharomyces cerevisiae [7]) of 8 µg/mL (≈ 33.8 µM) and an Inhibition zone (Fusarium oxysporum) of 18 mm. For the same compound, the Inhibition zone (Papiliotrema laurentii [8]) was 16 mm, the MIC (Candida albicans [9]) was 32 µg/mL (≈ 135 µM) and the Inhibition zone (Ustilago maydis) was 28 mm. It also gave an MIC (Candida tropicalis [10]) of 32 µg/mL (≈ 135 µM), an MIC (Candida albicans [11]) of 32 µg/mL (≈ 135 µM) and an Inhibition zone (Penicillium [12]) of 25 mm. The Inhibition zone (Papiliotrema laurentii [13]) was 22 mm, the MIC (Candida albicans [14]) was 16 µg/mL (≈ 67.7 µM) and the Inhibition zone (Saccharomyces cerevisiae [15]) was 9 mm. It also gave an Inhibition zone (Trichoderma viride) of 24 mm, an Inhibition zone (Trichoderma) of 18 mm and an MIC (Cryptococcus neoformans [16]) of 4 µg/mL (≈ 16.9 µM). The MIC (Nakaseomyces glabratus [17]) was 16 µg/mL (≈ 67.7 µM), the Inhibition zone (Saccharomyces cerevisiae [18]) was 15 mm and the Inhibition zone (Penicillium [19]) was 21 mm. The MIC [20] was 16 µg/mL (≈ 67.7 µM), the MIC (Candida albicans [21]) was 32 µg/mL (≈ 135 µM) and the Inhibition zone (Kluyveromyces marxianus [22]) was 13 mm. The MIC (Aspergillus fumigatus) was 16 µg/mL (≈ 67.7 µM), the MIC (Penicillium italicum) was 4 µg/mL (≈ 16.9 µM) and the Inhibition zone (Nakaseomyces glabratus [23]) was 11 mm. The Inhibition zone (Cephalosporium) was 13 mm, the Inhibition zone (Saccharomyces cerevisiae [24]) was 15.8 mm and the Inhibition zone (Naganishia albida) was 23 mm. It also gave an MIC (Aspergillus flavus) of 16 µg/mL (≈ 67.7 µM), an MIC (Candida albicans [25]) of 32 µg/mL (≈ 135 µM) and an MIC (Candida albicans [26]) of 16 µg/mL (≈ 67.7 µM). For the same compound, the Inhibition zone (Rhizomucor miehei) was 15 mm, the Inhibition zone (Saccharomyces cerevisiae [27]) was 14.4 mm and the MIC (Candida parapsilosis [28]) was 16 µg/mL (≈ 67.7 µM). It also gave an Inhibition zone (Penicillium [29]) of 22 mm.
`CC(=O)N1CCN(c2ccc(OCC3COC(Cn4ccnc4)(c4ccc(Cl)cc4Cl)O3)cc2)CC1` (stereo not drawn) [KETOCONAZOLE] was tested, and the MIC (Candida tropicalis [1]) was > 128 µg/mL, the Inhibition zone (Saccharomyces cerevisiae [30]) was 24.8 mm and the MIC (Pichia kudriavzevii) was 1 µg/mL (≈ 1.88 µM). The MIC (Cryptococcus neoformans [3]) was 0.5 µg/mL (≈ 0.941 µM), the MIC (Candida parapsilosis [4]) was 4 µg/mL (≈ 7.53 µM) and the Inhibition zone (Saccharomyces cerevisiae [5]) was 23.3 mm. For the same compound, the MIC (Diutina rugosa) was 0.5 µg/mL (≈ 0.941 µM), the MIC (Kluyveromyces marxianus [6]) was 1 µg/mL (≈ 1.88 µM) and the MIC (Saccharomyces cerevisiae [7]) was 0.5 µg/mL (≈ 0.941 µM). It also gave an MIC (Candida albicans [9]) of 0.5 µg/mL (≈ 0.941 µM), an MIC (Candida tropicalis [10]) of 1 µg/mL (≈ 1.88 µM) and an MIC (Candida albicans [11]) of 1 µg/mL (≈ 1.88 µM). The MIC (Candida albicans [14]) was 0.5 µg/mL (≈ 0.941 µM), the MIC (Cryptococcus neoformans [16]) was 0.25 µg/mL (≈ 0.47 µM) and the MIC (Nakaseomyces glabratus [17]) was 1 µg/mL (≈ 1.88 µM). The Inhibition zone (Fungi) was 27.2 mm, the MIC [20] was 0.5 µg/mL (≈ 0.941 µM) and the MIC (Candida albicans [21]) was 0.5 µg/mL (≈ 0.941 µM). For the same compound, the MIC (Aspergillus fumigatus) was 1 µg/mL (≈ 1.88 µM), the MIC (Penicillium italicum) was 1 µg/mL (≈ 1.88 µM) and the Inhibition zone (Saccharomyces cerevisiae [24]) was 20.6 mm. For the same compound, the MIC (Aspergillus flavus) was 1 µg/mL (≈ 1.88 µM), the MIC (Candida albicans [25]) was 0.5 µg/mL (≈ 0.941 µM) and the MIC (Candida albicans [26]) was 0.5 µg/mL (≈ 0.941 µM). It also gave an MIC (Candida parapsilosis [28]) of 2 µg/mL (≈ 3.76 µM).
